The source of these data is publication PMC6408977 (Journal of controlled release : official journal of the …, 2019).

Non-standard residues stand in square brackets, D forms with d. Residues, ends and D or L forms follow the SMILES beside them. Tyr(3-I) = N[C@@H](Cc1ccc(O)c(I)c1)C(=O)O

Data set [1] can be described thus: Tissue biodistribution measurements. The arrangement: species or system Balb/c mice. The note with it: mouse, in vivo, iv. A digest of the protocol:
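Female Balb/c mice, 8–12 weeks old, from an in-house colony (n = 3). Tissue radioactivity was measured at 1 h and 4 h post-injection, alongside whole-body SPECT/CT imaging at the same times.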

The next data set deals with albumin. To be noted: read-out: Albumin dissociation constant; cited from earlier work.
For data set [2], the target named is human serum albumin (Homo sapiens) (UniProt P02768). The note with it: cited from earlier work.

Broadly, the tissue uptake is the percentage of the injected dose found per gram of tissue. Higher therefore signals strong accumulation. `CC(C)C[C@H](NC(=O)CNC(=O)[C@H](C)NC(=O)[C@H](Cc1ccc(O)c(I)c1)NC(=O)CN)C(=O)N[C@@H](C)C(=O)NCC(=O)N[C@@H](CC(C)C)C(=O)N[C@@H](CC(C)C)C(=O)NCC(=O)N[C@@H](CC(C)C)C(=O)N[C@@H](CCC(=O)O)C(=O)NCC(=O)N[C@@H](CC(C)C)C(=O)N[C@@H](CC(C)C)C(=O)NCC(=O)N[C@@H](CC(C)C)C(=O)N1CCC[C@H]1C(=O)N[C@@H](CC(C)C)C(=O)NCC(=O)N[C@@H](CC(C)C)C(=O)N[C@@H](CC(C)C)C(=O)N[C@@H](CCC(=O)O)C(=O)NCC(=O)N[C@@H](CC(C)C)C(=O)N[C@@H](Cc1c[nH]c2ccccc12)C(=O)N[C@@H](CC(C)C)C(=O)NCC(=O)N[C@@H](CC(C)C)C(=O)N[C@@H](CCC(=O)O)C(=O)N[C@@H](CC(C)C)C(=O)N[C@@H](CCC(=O)O)C(=O)NCC(=O)N[C@@H](CC(N)=O)C(=O)O` [^125I-ATRAM] (H-G[Tyr(3-I)]AGLAGLLGLEGLLGLPLGLLEGLWLGLELEGN-OH; N-terminus and C-terminus assumed): in data set [1], the tissue uptake at 1 h is 18 %ID/g and the tissue uptake at 4 h is 10 %ID/g. On to `CC1(C)S[C@@H]2[C@H](NC(=O)Cc3ccccc3)C(=O)N2[C@H]1C(=O)O` [penicillin G], for which the Kd at albumin is 833 µM. As to insulin detemir (from UniProt P01308), the Kd in data set [2] was 4.16 µM.
